Measured values as given in ChEMBL document CHEMBL5143748, “Quinolines and Oxazino-quinoline Derivatives as Small Molecule GLI1 Inhibitors Identified by Virtual Screening” (ACS Med Chem Lett, 2022).
Active and inactive are the calls of the source. The rule behind the calls is not given here.

Assays:
[1] = test system: Daoy; assay: Antiproliferative activity against human DaOY cells assessed as reduction in cell viability incubated for 72 hrs by trypan blue or crystal violet staining based assay; assay type: functional
Method in brief: (§1)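 IC50 in micromolar, fitted from triplicate experiments in human melanoma A375 and medulloblastoma DAOY cells.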

[2] = test system: A-375; assay: Antiproliferative activity against human A375 cells assessed as reduction in cell viability incubated for 72 hrs by trypan blue or crystal violet staining based assay; assay type: functional; settings: A-375, 72 h; method in brief: as §1
[3] = test system: NIH3T3; assay: Inhibition of hedgehog signalling in SAG-induced mouse NIH3T3 cells assessed as decrease in GLI1 protein expression level at 1 uM for 48 hrs by Western blot analysis; assay type: cell-based
Method in brief: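 Murine NIH3T3 cells, endogenous Hh pathway activated with the SMO agonist SAG (100 nM), co-treated with compound (1 μM), DMSO vehicle or GANT61 (5 μM) for 48 h. Endogenous GLI1 detected by Western blot with HSP90 as loading control. Reduction graded qualitatively, e.g. "+" weak, "NA" not affected.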

SMILES | IC50 [1] [nM] | IC50 [2] [nM] | inhibition [3]
COc1ccc(CN2COc3c(ccc4cccnc34)C2)cc1 | 870 | 580 | Active
O=C(NCc1ccc2c(OCc3ccccc3)ccnc2c1O)C1CCCCC1 | 260 | 550 | Active
CCCC(=O)NC(c1ccccc1Cl)c1cc(Cl)c2cccnc2c1O (stereo not given) | 100 | 100 | Active
CCCCC(=O)NC(c1cc(Cl)cc(Cl)c1)c1ccc2cccnc2c1O (stereo not given) | 140 | 90 | Active
CCCC(=O)NC(c1ccc(Cl)cc1)c1cc(Cl)c2cccnc2c1O (stereo not given) | 100 | 120 | 
CCCC(=O)NC(c1ccccc1)c1cc(Cl)c2cccnc2c1O (stereo not given) | 110 | 130 | 
CCCCC(=O)NC(c1ccc(Cl)c(Cl)c1)c1ccc2cccnc2c1O (stereo not given) | 100 | 320 | Active
CCCCC(=O)NC(c1ccc(Cl)cc1)c1ccc2cccnc2c1O (stereo not given) | 330 | 710 | Active
CC1CCC(N2COc3c(ccc4cccnc34)C2)CC1 (stereo not given) | 550 | 420 | Active
Fc1cnc2c3c(ccc2c1)CN(C1CCCCC1)CO3 | 300 | 500 | Active
CCCC(=O)NC(c1ccc(OC)c(OC)c1)c1ccc2cccnc2c1O (stereo not given) | 110 | 130 | Active
O=C(NC(c1ccc(Cl)cc1Cl)c1ccc2cccnc2c1O)C1CCCCC1 (stereo not given) | 240 | 1010 | Active
O=C(NC(c1ccc(Cl)cc1Cl)c1ccc2cccnc2c1O)C1CCCC1 (stereo not given) | 150 | 320 | Active
CCCCC(=O)NC(c1ccc(Cl)cc1Cl)c1ccc2cccnc2c1O (stereo not given) | 150 | 1120 | Active
CCCCN1COc2c(ccc3cc(Cl)cnc23)C1 | 380 | 490 | Active
CCCCOc1ccnc2c(O)c(CNC(=O)C3CCCCC3)ccc12 | 510 | 540 | Active
c1cnc2c3c(ccc2c1)CN(C1CCCCCCC1)CO3 | 290 | 280 | Active

SMILES | IC50 [1] [nM] | IC50 [2] [nM] | inhibition [3]
CCCC(=O)NC(c1ccc(C)cc1)c1cc(Cl)c2cccnc2c1O (stereo not given) | 100 | 120 | Active
c1ccc2c(c1)CCCC2N1COc2c(ccc3cccnc23)C1 (stereo not given) | 600 | 300 | Active
O=C(NCc1ccc2cccnc2c1O)C1CCCCC1 | 720 | 910 | Active
CCCC(=O)NC(c1ccc(N(CC)CC)cc1)c1cc(Cl)c2cccnc2c1O (stereo not given) | 100 | 130 | Active
Oc1c(CNCCc2ccccc2)ccc2cccnc12 | 330 | 390 | Active
COc1ccc(C(NC(C)=O)c2cc(Cl)c3cccnc3c2O)cc1OC (stereo not given) | 210 | 110 | Active
COc1ccc(C(NC(=O)C(C)C)c2cc(Cl)c3cccnc3c2O)cc1OC (stereo not given) | 100 | 130 | Active
c1cnc2c3c(ccc2c1)CN(C1CCCCC1)CO3 | 500 | 300 | Active
Fc1cnc2c3c(ccc2c1)CN(CCc1ccccc1)CO3 | 1400 | 1100 | Active
c1ccc(CCN2COc3c(ccc4cccnc34)C2)cc1 | 190 | 130 | Active
c1cnc2c3c(ccc2c1)CN(CC1CCCCC1)CO3 | 1000 | 380 | Active
Clc1cnc2c3c(ccc2c1)CN(CCCN1CCOCC1)CO3 | 1200 | 150 | Active
Oc1c(C(NCCc2ccccc2)c2ccc(Cl)cc2Cl)ccc2cccnc12 (stereo not given) | 150 | 190 | Active
c1cnc2c3c(ccc2c1)CN(C1CCCCCC1)CO3 | 1200 | 880 | Active
CCCC(=O)NC(c1ccc(Cl)cc1Cl)c1ccc2cccnc2c1O (stereo not given) | 190 | 110 | Active
C1=C(CCN2COc3c(ccc4cccnc34)C2)CCCC1 | 230 | 120 | Active
CCCC(=O)NC(c1ccc(C(C)C)cc1)c1cc(Cl)c2cccnc2c1O (stereo not given) | 90 | 120 | Active
